Assay outcomes (PubChem)
Platelet DG rel – platelet dense granule release activity; human platelet-rich plasma, SFLLRN dense granule ATP release, luminescence; inhibition, %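 (compounds screened at 7.5 µM in platelet-rich plasma)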; 0.22% of 300,000 active; AID 1663;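 active means mean replicate score, as percent of positive control, at or above 50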
SENP6 block – blocks the human protease SENP6; Recombinant SENP6 catalytic domain, aminoluciferin luminescence; inhibition, % at 10 µM; 1.8% of 330,000 active; AID 2599;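 active means inhibition above about 50% at the single tested dose, limit read from the data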;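 further: plate controls were DMSO wells with enzyme for no effect and DMSO wells lacking enzyme for full effect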
Target sequence (Q9GZR1 628-1112 limits assumed): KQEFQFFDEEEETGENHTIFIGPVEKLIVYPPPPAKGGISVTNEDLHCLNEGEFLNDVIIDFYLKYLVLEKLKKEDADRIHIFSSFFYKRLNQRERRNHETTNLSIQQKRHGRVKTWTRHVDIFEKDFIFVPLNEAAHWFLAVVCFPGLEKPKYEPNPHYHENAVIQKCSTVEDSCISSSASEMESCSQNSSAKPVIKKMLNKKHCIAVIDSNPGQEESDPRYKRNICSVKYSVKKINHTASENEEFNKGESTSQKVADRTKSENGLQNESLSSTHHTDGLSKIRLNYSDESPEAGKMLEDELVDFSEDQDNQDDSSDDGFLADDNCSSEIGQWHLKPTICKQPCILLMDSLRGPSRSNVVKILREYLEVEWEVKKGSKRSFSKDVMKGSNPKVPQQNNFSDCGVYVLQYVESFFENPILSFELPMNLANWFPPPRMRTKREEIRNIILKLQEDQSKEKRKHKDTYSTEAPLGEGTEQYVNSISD
SENP8 block-1 – inhibitors of human SENP8 protease | Q96LD8 | purified SENP8, Z-RLRGG-aminoluciferin cleavage, luminescence | inhibition, % at 10 µM | 1.2% of 330,000 active | AID 2540; in the data active means inhibition above about 50%
Target sequence (Q96LD8 whole entry, looked up): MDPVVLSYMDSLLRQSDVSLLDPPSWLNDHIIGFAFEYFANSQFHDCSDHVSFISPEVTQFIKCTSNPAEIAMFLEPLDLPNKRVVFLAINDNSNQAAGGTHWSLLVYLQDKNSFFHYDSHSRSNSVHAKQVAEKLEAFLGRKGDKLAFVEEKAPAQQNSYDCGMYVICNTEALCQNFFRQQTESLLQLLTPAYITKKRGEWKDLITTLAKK
SENP1 FRET inh – blocks the human SENP1 SUMO protease catalytic domain; Q9P0U3; recombinant SENP1 catalytic domain, CyPet-SUMO1-YPet FRET cleavage; 0.21% of 360,000 active; AID 624204; inhibition, % at 10 µM;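 active means inhibition at least 30% at 10 µM, raw YFP signal under a set limit, fluorescence ratio 0.5 to 1.5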;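 further: 0% = enzyme with DMSO and 100% = no enzyme wells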
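system = hSENP1 catalytic domain, recombinant | reagent = SFCypet-SUMO1-SFYpet substrate at 25 nM | doses = one dose per compound, 10 µM, 0.5% DMSO | incubation = enzyme reaction for 50 min at room temperature, dark | measured by = FRET, CFP and YFP emission | controls = no-enzyme low, enzyme-DMSO high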
SENP8 block-2 – SENP8 (human) protease inhibition. recombinant SENP8, Nedd8 substrate fluorescence. 0.64% of 360,000 active. inhibition, % at 20 µM. Q96LD8; in the data active means inhibition mostly above about 40%, no sharp cut-off; inactive means mostly below about 27%
SENP7 inh – blocks the human protease SENP7. Q9BQF6. recombinant SENP7, Z-RLRGG-aminoluciferin luminescence, 40 min. inhibition, % at 5 µM. 1.5% of 330,000 active. AID 434973;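 active means inhibition above about 50% at the single test dose, limit read from the data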;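 further: plate controls were DMSO with enzyme for no effect and no enzyme buffer wells for full effect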
* marks the source's active call; other numbers are inactive results. In the library only some 2.6% were active in any assay of this set; here they are far more common.

How did CC(C)Sc1ccc(C(=O)Nc2ccc(F)cc2F)cn1 do in these assays?
Platelet DG rel: 21.2; SENP6 block: 70.4*; SENP8 block-1: 55.6*; SENP1 FRET inh: 0.1; SENP8 block-2: 10.5; SENP7 inh: 68.3*

What do the screens show for `C=CCn1c(C)cc(C2=NNC(=NC(C)(C)C)SC2)c1C`?
Platelet DG rel: -2.1; SENP6 block: 82.8*; SENP8 block-1: 51.0*; SENP1 FRET inh: -4.3; SENP8 block-2: -3.5; SENP7 inh: 9.3

What do the screens show for `COc1ncnc2c1NC1=C(S2)C(=NCCC(=O)O)CC(C)(C)C1`?
Platelet DG rel: 1.7; SENP6 block: 1.2; SENP8 block-1: 2.5; SENP1 FRET inh: 51.8*; SENP8 block-2: -18.4; SENP7 inh: 3.1

Results for CC(=O)/C(N=Nc1cccc(C(F)(F)F)c1)=C(\C)O ?
Platelet DG rel: -1.4; SENP6 block: 1.9; SENP8 block-1: -12.3; SENP1 FRET inh: -0.1; SENP8 block-2: 7.8; SENP7 inh: -3.1

How did O=C1CSCC(=O)N1c1ccccc1 do in these assays?
Platelet DG rel: 2.0; SENP6 block: -7.7; SENP8 block-1: 0.1; SENP1 FRET inh: 1.7; SENP8 block-2: 22.4; SENP7 inh: 4.4

What do the screens show for `COc1cc(/C=C2\SC(=S)N(NC(=O)c3ccccc3O)C2=O)ccc1O`?
Platelet DG rel: 7.6; SENP6 block: 6.2; SENP8 block-1: 10.3; SENP1 FRET inh: 58.9*; SENP8 block-2: 18.3; SENP7 inh: -0.8

Results for O=c1cc(-c2ccc(O)c(O)c2)oc2ccc3ccccc3c12 ?
SENP6 block: 95.4*; SENP8 block-1: 95.8*; SENP1 FRET inh: 0.3; SENP8 block-2: -86.9; SENP7 inh: 99.3*

Results for CCOC(=O)CSc1nnc(-c2cccnc2)n1C ?
Platelet DG rel: -2.1; SENP6 block: -25.6; SENP8 block-1: -9.5; SENP1 FRET inh: -0.9; SENP8 block-2: 3.8; SENP7 inh: -12.2

How did NC(=O)C1CCN(C2=C(NS(=O)(=O)c3ccc(Cl)cc3)C(=O)c3ccccc3C2=O)CC1 do in these assays?
Platelet DG rel: 4.7; SENP6 block: 5.7; SENP8 block-1: 6.2; SENP1 FRET inh: 1.7; SENP8 block-2: 44.5*; SENP7 inh: 14.7

Results for O=C(N/N=C/C(Br)=C\c1ccccc1)c1ccco1 ?
Platelet DG rel: 5.6; SENP6 block: 10.5; SENP8 block-1: 1.9; SENP1 FRET inh: 0.8; SENP8 block-2: 13.1; SENP7 inh: -0.2

What do the screens show for `CCCSc1cc(N2CCCC2)nc(-c2ccccc2)n1`?
Platelet DG rel: 1.8; SENP6 block: -14.3; SENP8 block-1: -5.8; SENP1 FRET inh: -0.3; SENP8 block-2: -4.1; SENP7 inh: 1.4

What do the screens show for `COc1ccc(/C=C(\C#N)c2nc3ccccc3[nH]2)cc1O`?
Platelet DG rel: 3.8; SENP6 block: 56.5*; SENP8 block-1: 37.9; SENP1 FRET inh: -71.8; SENP8 block-2: -169.3; SENP7 inh: 43.2

What do the screens show for `O=C(CSc1nc(C(F)(F)F)cc(=O)[nH]1)NCC1CCCO1` (centres undefined)?
Platelet DG rel: 5.3; SENP6 block: -8.1; SENP8 block-1: -6.1; SENP1 FRET inh: -0.9; SENP8 block-2: 12.8; SENP7 inh: -7.0

Results for O=C(c1cc(-c2cccs2)on1)N1CCOCC1 ?
Platelet DG rel: -0.2; SENP6 block: -10.2; SENP8 block-1: -4.5; SENP1 FRET inh: 1.3; SENP8 block-2: 9.9; SENP7 inh: -2.7

Results for O=C(CSCc1c(Cl)cccc1Cl)NCc1ccco1 ?
Platelet DG rel: 83.5*; SENP6 block: -10.2; SENP8 block-1: 1.7; SENP1 FRET inh: -2.1; SENP8 block-2: 21.9; SENP7 inh: 1.7

Results for CC1CCCN(C2=C(NS(=O)(=O)c3ccc(Cl)cc3)C(=O)c3ccccc3C2=O)C1 (centres undefined) ?
Platelet DG rel: 2.7; SENP6 block: 31.8; SENP8 block-1: 11.5; SENP1 FRET inh: -0.1; SENP8 block-2: 59.7*; SENP7 inh: 12.1

Results for CCOC(=O)C1(C)/C(=N/Nc2cccc(Cl)c2)C(=O)C(=O)N1c1ccccc1 (centres undefined) ?
Platelet DG rel: 2.4; SENP6 block: -1.5; SENP8 block-1: 8.8; SENP1 FRET inh: 4.3; SENP8 block-2: 43.1*; SENP7 inh: 3.5

Results for Nc1nc(CN2CCN(C(c3ccccc3)c3ccccc3)CC2)nc(Nc2ccccc2)n1 ?
Platelet DG rel: -10.9; SENP6 block: -5.2; SENP8 block-1: 3.4; SENP1 FRET inh: -2.0; SENP8 block-2: 21.6; SENP7 inh: -0.8

How did Cc1c(NC(=O)c2cc3c(=O)n4ccccc4nc3s2)c(=O)n(-c2ccccc2)n1C do in these assays?
Platelet DG rel: -3.3; SENP6 block: -16.9; SENP8 block-1: 2.7; SENP1 FRET inh: -3.3; SENP8 block-2: -76.4; SENP7 inh: 5.2

How did CCN(CC)CCC(=O)Nc1cccc2c1C(=O)c1ccccc1C2=O do in these assays?
Platelet DG rel: -3.7; SENP6 block: -0.5; SENP8 block-1: 5.0; SENP1 FRET inh: 61.8*; SENP8 block-2: 39.1; SENP7 inh: 10.1

Results for Cc1cc(C=O)c(C)n1-c1ccc(NC2CCCC2)c([N+](=O)[O-])c1 ?
Platelet DG rel: -1.2; SENP6 block: -10.2; SENP8 block-1: 0.4; SENP1 FRET inh: 6.7; SENP8 block-2: 41.9*; SENP7 inh: 4.9

What do the screens show for `O=C(/C=C/c1ccc(F)cc1)c1ccc(N2CCOCC2)cc1`?
Platelet DG rel: 1.3; SENP6 block: 79.8*; SENP8 block-1: 41.1; SENP1 FRET inh: 3.3; SENP8 block-2: -9.5; SENP7 inh: 78.4*

Results for COc1ccccc1-n1cc(-c2ccc(Cl)cc2)[nH]c1=O ?
Platelet DG rel: 104.8*; SENP6 block: 5.2; SENP8 block-1: -4.4; SENP1 FRET inh: 0.8; SENP8 block-2: 6.7; SENP7 inh: 8.9

Results for CC1=NN(c2nc(-c3ccc(C)cc3)cs2)C(=O)C1N=Nc1ccc2ccccc2c1 (centres undefined) ?
Platelet DG rel: 2.7; SENP6 block: 11.5; SENP8 block-1: -2.4; SENP1 FRET inh: 8.5; SENP8 block-2: 54.7*; SENP7 inh: 4.9

Results for O=C(O)c1cc(-c2ccc3c(c2)OCCO3)n[nH]1 ?
Platelet DG rel: -3.2; SENP6 block: 11.6; SENP8 block-1: -1.8; SENP1 FRET inh: 1.9; SENP8 block-2: -1.3; SENP7 inh: 0.2

Results for CCOc1ccc(NC(=O)c2cnccn2)cc1 ?
Platelet DG rel: 6.2; SENP6 block: 36.1; SENP8 block-1: -4.8; SENP1 FRET inh: 1.9; SENP8 block-2: 14.3; SENP7 inh: 39.1

How did Cc1cc2nc3ccc(N(C)C)cc3nc2cc1N do in these assays?
Platelet DG rel: -2.1; SENP6 block: 51.0*; SENP8 block-1: 49.8; SENP1 FRET inh: 71.8; SENP8 block-2: 81.1*; SENP7 inh: 15.9

What do the screens show for `CCOc1cccc(/C=N/NC(=O)c2ccc3c(c2)OCCO3)c1O`?
Platelet DG rel: 4.3; SENP6 block: 6.9; SENP8 block-1: 1.1; SENP1 FRET inh: 6.3; SENP8 block-2: -16.1; SENP7 inh: 4.5

Results for COC(=O)C(C(=O)OC)c1ccccc1NS(=O)(=O)c1ccc(C)cc1 ?
SENP1 FRET inh: 4.3; SENP8 block-2: 8.2
